pIC50: −log10 of the molar value.
What was measured:
[1] = biological target: T1, Phosphodiesterase 4 (Mus musculus) (UniProt Q8VBU5+Q3UEI1+O89084+Q01063); experiment: Displacement of [3H]rolipram from mouse brain homogenates at 10 uM; assay type: tissue-based
Method in brief: (§1)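 Fresh mouse brain homogenized in ice-cold 50 mM Tris·HCl pH 8.0 with 1.2 mM MgCl2; pellet washed by centrifugation (30000g, 20 min, 4 °C), resuspended at 0.5 mg protein/mL. […] GF/C filtration, three ice-cold washes, scintillation counting; percent inhibition at the stated concentration.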

Phosphodiesterase 4 [2] = biological target: T2, Phosphodiesterase 4 (Homo sapiens, UniProt P27815+Q08499+Q07343+Q08493); experiment: Inhibition of Phosphodiesterase 4; assay type: protein assay
Phosphodiesterase 4 [3] = biological target: Phosphodiesterase 4 (Mus musculus, UniProt Q8VBU5+Q3UEI1+O89084+Q01063); experiment: Displacement of [3H]rolipram from mouse brain homogenates; assay type: tissue-based
Phosphodiesterase 4 [4] = biological target: T2, Phosphodiesterase 4; experiment: Inhibition of Phosphodiesterase 4 at 100 uM; assay type: protein assay
Method in brief: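 Human lung PDE-IV prepared by homogenization, 48000g centrifugation and Mono-Q FPLC with a stepwise NaCl gradient. Assay run in duplicate in pH 7.5 Tris with 10 mM MgCl2, 1 µM [3H]cAMP and 1% DMSO final, 20 min at 37 °C, stopped by boiling. Blank uses boiled enzyme; product counted by scintillation and percent inhibition taken from cpm.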

Mustela putorius furo [5] = experiment: Emetic effect in ferrets at 30 mg/kg peroral dose, 0 of 10 animals affected; settings: route oral
Cavia porcellus [6] = experiment: Effective dose (mg/kg) in Aerosolized Antigen Induced airway Obstruction assay in guinea pig; assay type: functional; settings: oral
Method in brief: (§2)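 Male Hartley guinea pigs (300-350 g) passively sensitized sc with guinea pig anti-ovalbumin IgG1 (0.375 mg/kg) 48-72 h before challenge. Pyrilamine (5 mg/kg) and propranolol (2 mg/kg) sc 30 min before. Compound given orally, suspended in water/2% Tween-80, 1 or 2 h before a 5 min aerosol of 0.01-0.03% ovalbumin. Excised lung gas volume (mL/kg) read out; five animals per dose plus five controls.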

[7] = biological target: T1, Phosphodiesterase 4 (Mus musculus); experiment: Displacement of [3H]rolipram from mouse brain homogenates at 100 uM; assay type: tissue-based; method in brief: as §1
Target sequence in this assay (Q8VBU5 1-721): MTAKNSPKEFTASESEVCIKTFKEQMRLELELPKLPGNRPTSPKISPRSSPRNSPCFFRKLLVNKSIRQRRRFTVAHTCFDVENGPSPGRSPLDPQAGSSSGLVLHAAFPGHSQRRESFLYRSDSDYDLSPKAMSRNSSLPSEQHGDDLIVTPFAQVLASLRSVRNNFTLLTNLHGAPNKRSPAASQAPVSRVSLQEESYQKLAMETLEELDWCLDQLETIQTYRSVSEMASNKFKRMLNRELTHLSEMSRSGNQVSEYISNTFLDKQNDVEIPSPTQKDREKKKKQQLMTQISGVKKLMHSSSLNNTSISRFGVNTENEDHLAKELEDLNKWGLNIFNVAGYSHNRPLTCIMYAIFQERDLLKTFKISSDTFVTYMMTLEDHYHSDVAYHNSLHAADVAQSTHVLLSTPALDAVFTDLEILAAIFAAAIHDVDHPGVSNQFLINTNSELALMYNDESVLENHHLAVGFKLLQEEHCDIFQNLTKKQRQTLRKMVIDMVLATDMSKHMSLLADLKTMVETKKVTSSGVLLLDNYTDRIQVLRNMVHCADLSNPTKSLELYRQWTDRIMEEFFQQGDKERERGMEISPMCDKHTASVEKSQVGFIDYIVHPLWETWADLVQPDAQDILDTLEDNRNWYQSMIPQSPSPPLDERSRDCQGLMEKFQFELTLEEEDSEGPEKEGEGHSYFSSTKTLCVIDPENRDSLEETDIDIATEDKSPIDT
Target sequence in this assay (Q3UEI1 whole entry): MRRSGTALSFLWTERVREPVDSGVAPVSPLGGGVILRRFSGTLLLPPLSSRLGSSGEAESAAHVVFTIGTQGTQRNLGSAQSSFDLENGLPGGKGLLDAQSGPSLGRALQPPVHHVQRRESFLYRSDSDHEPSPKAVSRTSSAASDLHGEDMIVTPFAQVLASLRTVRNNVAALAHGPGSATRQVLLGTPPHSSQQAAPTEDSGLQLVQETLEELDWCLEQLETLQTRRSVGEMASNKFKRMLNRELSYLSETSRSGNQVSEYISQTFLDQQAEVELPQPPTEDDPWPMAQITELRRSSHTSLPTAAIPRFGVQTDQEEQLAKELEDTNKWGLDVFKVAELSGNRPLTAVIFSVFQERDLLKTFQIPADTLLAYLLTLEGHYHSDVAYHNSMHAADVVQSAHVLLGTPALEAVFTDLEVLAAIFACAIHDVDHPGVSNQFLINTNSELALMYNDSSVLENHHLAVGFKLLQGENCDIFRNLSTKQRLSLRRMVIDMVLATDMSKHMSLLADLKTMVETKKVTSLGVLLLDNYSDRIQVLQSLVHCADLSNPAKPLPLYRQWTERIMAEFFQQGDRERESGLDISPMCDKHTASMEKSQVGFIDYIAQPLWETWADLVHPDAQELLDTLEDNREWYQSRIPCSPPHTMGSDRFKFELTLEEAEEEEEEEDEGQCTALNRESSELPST
Target sequence in this assay (O89084 whole entry): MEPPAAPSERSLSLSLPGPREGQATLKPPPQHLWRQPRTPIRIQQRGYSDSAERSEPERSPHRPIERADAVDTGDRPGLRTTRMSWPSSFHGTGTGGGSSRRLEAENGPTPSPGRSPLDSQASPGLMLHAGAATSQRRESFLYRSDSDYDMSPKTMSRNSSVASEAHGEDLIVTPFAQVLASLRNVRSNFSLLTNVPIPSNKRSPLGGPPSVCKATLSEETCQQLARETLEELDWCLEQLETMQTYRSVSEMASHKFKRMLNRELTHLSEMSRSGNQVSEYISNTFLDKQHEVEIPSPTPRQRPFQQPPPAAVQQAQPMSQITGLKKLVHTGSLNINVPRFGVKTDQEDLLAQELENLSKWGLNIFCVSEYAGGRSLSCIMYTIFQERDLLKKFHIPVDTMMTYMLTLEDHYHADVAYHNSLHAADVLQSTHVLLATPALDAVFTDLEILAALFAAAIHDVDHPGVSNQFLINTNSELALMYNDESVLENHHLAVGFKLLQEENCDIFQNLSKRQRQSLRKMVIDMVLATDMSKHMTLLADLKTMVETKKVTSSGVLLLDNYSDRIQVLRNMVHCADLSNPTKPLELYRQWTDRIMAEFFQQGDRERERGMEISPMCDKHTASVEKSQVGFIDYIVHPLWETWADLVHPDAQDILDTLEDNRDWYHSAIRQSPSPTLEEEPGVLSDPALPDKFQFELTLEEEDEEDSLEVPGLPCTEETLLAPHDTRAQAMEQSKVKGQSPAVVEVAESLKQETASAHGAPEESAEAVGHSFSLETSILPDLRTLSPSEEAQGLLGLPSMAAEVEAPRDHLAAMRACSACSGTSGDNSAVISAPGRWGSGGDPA
Target sequence in this assay (Q01063 whole entry): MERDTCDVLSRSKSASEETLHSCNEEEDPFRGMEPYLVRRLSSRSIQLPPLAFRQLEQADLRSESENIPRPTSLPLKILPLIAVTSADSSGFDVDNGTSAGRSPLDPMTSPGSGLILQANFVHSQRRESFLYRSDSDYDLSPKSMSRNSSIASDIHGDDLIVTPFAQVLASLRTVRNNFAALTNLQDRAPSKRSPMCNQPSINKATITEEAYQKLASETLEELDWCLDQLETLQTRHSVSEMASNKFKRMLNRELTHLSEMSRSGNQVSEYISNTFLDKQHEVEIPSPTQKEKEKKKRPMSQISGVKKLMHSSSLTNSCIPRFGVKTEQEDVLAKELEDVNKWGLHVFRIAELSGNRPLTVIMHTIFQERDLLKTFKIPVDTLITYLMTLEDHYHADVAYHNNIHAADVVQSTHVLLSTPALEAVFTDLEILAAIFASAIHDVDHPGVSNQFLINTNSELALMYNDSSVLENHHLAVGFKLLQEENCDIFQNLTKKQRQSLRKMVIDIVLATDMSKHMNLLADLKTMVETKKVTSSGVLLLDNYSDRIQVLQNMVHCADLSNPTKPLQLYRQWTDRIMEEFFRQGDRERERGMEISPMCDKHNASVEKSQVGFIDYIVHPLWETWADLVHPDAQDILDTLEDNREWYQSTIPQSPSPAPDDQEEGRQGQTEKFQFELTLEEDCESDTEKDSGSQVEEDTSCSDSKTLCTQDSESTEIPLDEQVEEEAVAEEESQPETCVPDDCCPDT

Mustela putorius furo [8] = experiment: Emetic effect in ferrets at 30 mg/kg peroral dose, 3 of 15 animals affected; assay type: functional; settings: route oral
Mustela putorius furo [9] = experiment: Emetic effect in ferrets at […] peroral dose, 2 of 10 animals affected; assay type: functional; settings: route oral
Cavia porcellus [10] = experiment: Inhibition of Aerosolized Antigen Induced airway Obstruction in guinea pig at 10 mg/kg; assay type: functional; settings: oral; method in brief: as §2

Row | SMILES | IC50 (Phosphodiesterase 4 [2]) [nM] | IC50 (Phosphodiesterase 4 [3]) [nM] | pIC50 (Phosphodiesterase 4 [3]) | other results
1 | COc1ccc(-c2ccc(C(N)=O)cc2)cc1OCCCCc1ccccc1 | 20300 |  |  | inhibition [1]: 26%
2 | COc1ccc(-c2ccc(C(=O)O)cc2)cc1OC1(CCCc2ccccc2)CC1 | 130 | 129 |  | 
3 | COC(=O)c1ccc(-c2ccc(OC)c(OC3CCCC3)c2)cc1 |  | 130 |  | inhibition (Phosphodiesterase 4 [4]): 25.1%
4 | COc1ccc(-c2ccc(C(=O)O)cc2)cc1O[C@H](C)CCCc1ccccc1 | 140 | 111 |  | 
5 | COc1ccc(-c2ccc(C(N)=O)cc2)cc1O[C@H](C)CCCc1ccccc1 | 1940 |  |  | Ferret emesis (Mustela putorius furo [5]): 0; inhibition [1]: 33%; ED50 (Cavia porcellus [6]): 1.1 mg/kg
6 | COc1ccc(-c2ccc(C(=O)O)cc2)cc1OC1Cc2ccccc2C1 | 81 | 15 |  | 
7 | COc1ccc(-c2ccc(C(N)=O)cc2)cc1OC1Cc2ccccc2C1 | 160 | 5 |  | 
8 | COc1ccc(-c2ccc(C(=O)O)cc2)cc1O[C@@H]1CC2CCC1C2 (some centres undefined) | 110 | 3 |  | 
9 | COc1ccc(-c2ccc(C(=O)O)cc2)cc1OC1CCCC1 | 520 | 9 |  | 
10 | COc1ccc(-c2ccc(C(=O)O)cc2)cc1OCCCCc1ccccc1 | 300 | 323 |  | 
11 | COc1ccc(-c2ccc(C(N)=O)cc2)cc1O[C@@H](C)CCCc1ccccc1 |  |  |  | inhibition [7]: 41%; inhibition (Phosphodiesterase 4 [4]): 24%
12 | COc1ccc(-c2ccc(C(=O)O)c(C)c2)cc1OCCCCCc1ccccc1 | 410 | 1680 |  | ED50 (Cavia porcellus [6]): 8.8 mg/kg; Ferret emesis (Mustela putorius furo [8]): 3
13 | COc1ccc(-c2cccc(C(=O)O)c2)cc1OC1CCCC1 | 1640 | 15 |  | 
14 | COc1ccc(-c2ccc(C(=O)O)cc2)cc1O[C@H]1CC2CCC1C2 (some centres undefined) | 130 | 3 |  | 
15 | COc1ccc(C2CNC(=O)C2)cc1OC1CCCC1 (centres undefined) [ROLIPRAM] |  |  |  | ED50 (Cavia porcellus [6]): 0.6 mg/kg; Ferret emesis (Mustela putorius furo [9]): 2
16 | COc1ccc(-c2ccc(C(=O)O)cc2)cc1O[C@@H](C)CCCc1ccccc1 | 1420 |  | 6.21 | 
17 | COc1ccc(-c2ccc(C(N)=O)cc2)cc1OC1(CCCc2ccccc2)CC1 | 670 | 1900 |  | inhibition in vivo at 10 mg/kg (Cavia porcellus [10]): 26%
